Results taken from paper PMC7357868 (ACS chemical biology, 2019).

Columns and labels:
hpol η [1] = target: T1, hpol η (Homo sapiens, UniProt Q9Y253); test: TAMRA strand-displacement fluorescence assay of DNA polymerase activity; type: biochemical; conditions: 95% CI in parentheses
T1 sequence (Q9Y253 1-437): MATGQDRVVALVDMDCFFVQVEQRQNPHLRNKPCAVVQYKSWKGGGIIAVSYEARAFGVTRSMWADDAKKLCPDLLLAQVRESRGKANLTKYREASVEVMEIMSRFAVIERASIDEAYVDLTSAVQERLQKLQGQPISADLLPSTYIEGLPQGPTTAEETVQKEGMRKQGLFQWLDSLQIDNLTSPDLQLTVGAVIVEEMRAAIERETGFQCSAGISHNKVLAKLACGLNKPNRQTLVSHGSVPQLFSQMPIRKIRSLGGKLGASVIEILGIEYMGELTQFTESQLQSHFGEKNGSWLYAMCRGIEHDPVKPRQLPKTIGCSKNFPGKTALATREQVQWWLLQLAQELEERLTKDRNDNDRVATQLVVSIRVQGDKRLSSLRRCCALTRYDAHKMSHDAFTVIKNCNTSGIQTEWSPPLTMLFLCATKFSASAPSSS

[2] = tested on: hpol κ-proficient HAP-1 cells; test: supF mutagenesis assay; type: cell-based, human; conditions: 1 μM IAG-10, 24 h
Outline: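 HAP-1 cells at ~80% confluency (IMDM, 10% FBS) lipofected for 24 h with pSP189 supF plasmid (10 μg per 10 cm dish), ±1 μM test compound. Plasmid was unmodified or pretreated with 100 mM MMS (HEPES pH 7.5, RT, 1 h). Recovered plasmid DpnI-digested, electroporated into E. coli MBM7070, plated on ampicillin/IPTG/X-gal. Mutation frequency = white/(blue + white); ≥10 000 colonies per condition; biological triplicate, mean ±SD.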

[3] = target: DNA pol I from Mycobacterium tuberculosis (Tb pol I) (Mycobacterium tuberculosis, UniProt P9WNU5); test: TAMRA strand-displacement selectivity assay, A-family pol; type: biochemical; conditions: 10 μM IAG-10, 10 nM Tb pol I
hpol ι = target: T2, hpol ι (Homo sapiens, UniProt Q9UNA4); test: Gel-based primer extension assay; type: biochemical; conditions: 10 μM IAG-10, 10 nM hpol ι
T2 sequence (Q9UNA4 1-446): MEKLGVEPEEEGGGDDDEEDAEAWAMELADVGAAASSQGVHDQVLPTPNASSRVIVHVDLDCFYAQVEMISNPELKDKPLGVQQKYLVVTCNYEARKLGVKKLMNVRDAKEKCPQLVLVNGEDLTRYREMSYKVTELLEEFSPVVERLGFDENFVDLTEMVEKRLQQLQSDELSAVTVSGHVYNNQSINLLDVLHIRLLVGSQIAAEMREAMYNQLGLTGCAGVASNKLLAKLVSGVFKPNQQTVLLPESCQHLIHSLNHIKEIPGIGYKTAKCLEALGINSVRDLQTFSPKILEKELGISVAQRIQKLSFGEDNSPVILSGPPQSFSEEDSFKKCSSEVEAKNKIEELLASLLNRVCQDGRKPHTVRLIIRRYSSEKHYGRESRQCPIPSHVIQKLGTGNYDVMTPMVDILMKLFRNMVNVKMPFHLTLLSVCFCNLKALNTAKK

[4] = tested on: hpol κ-deficient HAP-1 cells; test: Clonogenic survival assay; type: cell-based, human
[5] = tested on: hpol κ-deficient HAP-1 cells; test: Alkaline comet assay; type: cell-based, human
Outline: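 100 000 HAP-1 cells per well, test compound 0.5 μM alone or with alkylating agent (100 μM), 1 h; DMSO control. Cells embedded in low-melting agarose (200–300 per well), lysed 1 h, alkaline unwinding (200 mM NaOH, 1 mM EDTA) 20 min RT, electrophoresis 21 V, 30 min, 4 °C, SYBR Gold stain. Read-out is % DNA in tail per cell; ≥20 cells per replicate, three biological replicates, mean ±SD.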

hpol η [6] = target: T1, hpol η; test: Gel-based primer extension assay; type: biochemical; conditions: 10 μM IAG-10, 2 nM hpol η
hpol β = hpol β (Homo sapiens, UniProt P06746); test: TAMRA strand-displacement selectivity assay, X-family pol; type: biochemical; conditions: 10 μM IAG-10, 1 nM hpol β
hpol η [7] = target: T1, hpol η; test: Steady-state kinetic analysis of nucleotide insertion; type: biochemical; conditions: increasing IAG-10 concentration
hpol κ [8] = target: T3, hpol κ (Homo sapiens, UniProt Q9UBT6); test: Gel-based primer extension assay; type: biochemical; conditions: 10 μM IAG-10, 1 nM hpol κ
T3 sequence (Q9UBT6 19-526): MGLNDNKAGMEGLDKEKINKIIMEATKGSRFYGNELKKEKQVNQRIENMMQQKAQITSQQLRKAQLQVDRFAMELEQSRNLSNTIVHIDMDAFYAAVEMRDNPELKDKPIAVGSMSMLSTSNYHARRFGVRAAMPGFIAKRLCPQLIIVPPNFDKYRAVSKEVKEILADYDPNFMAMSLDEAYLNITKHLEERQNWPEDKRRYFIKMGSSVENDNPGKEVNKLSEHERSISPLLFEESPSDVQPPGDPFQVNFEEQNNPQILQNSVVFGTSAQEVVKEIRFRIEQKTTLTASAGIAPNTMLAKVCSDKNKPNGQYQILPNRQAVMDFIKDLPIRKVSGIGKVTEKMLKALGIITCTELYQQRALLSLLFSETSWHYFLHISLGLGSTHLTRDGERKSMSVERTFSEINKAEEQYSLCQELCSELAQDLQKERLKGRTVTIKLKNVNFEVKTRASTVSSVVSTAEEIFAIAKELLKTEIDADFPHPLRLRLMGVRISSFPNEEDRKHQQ

hpol κ [9] = target: T3, hpol κ; test: TAMRA strand-displacement fluorescence assay of DNA polymerase activity; type: biochemical
hpol κ [10] = target: T3, hpol κ; test: Steady-state kinetic analysis of dTTP insertion; type: biochemical; conditions: 0.5 nM hpol κ, 25 nM DNA, varying inhibitor concentration

DNA pol I from Mycobacterium tuberculosis (Tb pol I), sequence (P9WNU5 whole entry): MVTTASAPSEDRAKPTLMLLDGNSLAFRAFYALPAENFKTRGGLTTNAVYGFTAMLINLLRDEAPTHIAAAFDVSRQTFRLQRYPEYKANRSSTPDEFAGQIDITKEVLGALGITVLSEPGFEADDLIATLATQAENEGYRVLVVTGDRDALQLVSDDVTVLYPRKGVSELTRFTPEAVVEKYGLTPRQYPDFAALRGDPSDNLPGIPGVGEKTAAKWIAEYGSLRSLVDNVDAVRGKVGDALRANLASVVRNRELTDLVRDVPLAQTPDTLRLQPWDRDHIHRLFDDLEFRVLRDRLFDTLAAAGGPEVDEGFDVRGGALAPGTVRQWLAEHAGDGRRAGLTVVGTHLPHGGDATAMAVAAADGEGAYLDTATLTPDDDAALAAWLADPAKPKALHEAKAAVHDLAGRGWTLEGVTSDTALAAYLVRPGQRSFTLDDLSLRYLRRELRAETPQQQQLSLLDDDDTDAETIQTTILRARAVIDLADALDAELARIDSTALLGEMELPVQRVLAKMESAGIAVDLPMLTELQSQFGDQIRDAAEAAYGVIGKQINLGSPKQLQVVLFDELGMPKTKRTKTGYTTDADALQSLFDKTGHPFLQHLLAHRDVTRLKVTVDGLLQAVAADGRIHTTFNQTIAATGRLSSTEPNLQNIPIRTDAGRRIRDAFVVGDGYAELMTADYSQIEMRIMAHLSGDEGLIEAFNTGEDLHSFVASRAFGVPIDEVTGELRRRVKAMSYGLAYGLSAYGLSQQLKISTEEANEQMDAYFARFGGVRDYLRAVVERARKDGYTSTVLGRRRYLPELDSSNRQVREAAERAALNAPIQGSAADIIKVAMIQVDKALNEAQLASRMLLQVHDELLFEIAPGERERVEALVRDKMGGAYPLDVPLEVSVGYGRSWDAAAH

## Cl.[H]/N=C(\N)NN=Cc1cn(C(=O)c2cccc3ccccc23)c2ccc(Cl)cc12 [IAG-10, (E)-2-((1-(1-naphthoyl)-5-chloro-1H-indol-3-yl)-methylene)hydrazine-1-carboximidamide hydrochloride]
Hpol η [1]; IC50, 0.2 nM hpol η, 2 nM DNA
  IC50: 22.5 µM
Hpol η [1]; IC50, 1 nM hpol η, 50 nM DNA
  IC50: 14.3 µM
[2]
  mutation frequency, MMS-damaged DNA over undamaged control plasmid: approximately twofold
  mutation frequency, undamaged pSP189 plasmid: did not change the mutation frequency
[3]
  polymerase activity in presence of compound: only hpol κ activity was inhibited
Hpol ι
  polymerase activity in presence of compound: only hpol κ was inhibited
[4]; 0.5 μM IAG-10 alone
  colony formation: does not impair colony formation
[4]; TMZ + 0.5 μM IAG-10
  colony forming ability, cotreatment over TMZ alone: did not show any significant reduction
[5]; 0.5 μM IAG-10 alone, 1 h
  DNA damage (% DNA in tail) over control: did not increase DNA damage over control
[5]; 100 μM TMZ + 0.5 μM IAG-10, compared with TMZ alone
  DNA damage (% DNA in tail): did not increase further
Hpol η [6]
  polymerase activity in presence of compound: only hpol κ was inhibited
Hpol β
  polymerase activity in presence of compound: only hpol κ activity was inhibited
Hpol η [7]
  effect on Michaelis constant: linear increase
  effect on kcat: no measurable change
Hpol κ [8]
  polymerase activity in presence of compound: only hpol κ was inhibited
Hpol κ [9]; 10 μM IAG-10, 25 nM hpol κ
  polymerase activity in presence of compound: only hpol κ activity was inhibited
Hpol κ [9]; 40 μM compound, 1 nM hpol κ, 50 nM DNA, relative to DMSO control
  inhibition of enzyme activity in the initial screen: greatest inhibitory action
Hpol κ [9]; IC50, 0.1 nM hpol κ, 0.5 nM DNA, 95% CI in parentheses
  IC50: 0.72 µM
Hpol κ [9]; IC50, 0.2 nM hpol κ, 1 nM DNA, 95% CI in parentheses
  IC50: 1.1 µM
Hpol κ [9]; IC50, 0.2 nM hpol κ, 2.5 nM DNA, 95% CI in parentheses
  IC50: 1.4 µM
Hpol κ [9]; IC50, 0.5 nM hpol κ, 10 nM DNA, 95% CI in parentheses
  IC50: 8.9 µM
Hpol κ [9]; IC50, 1 nM hpol κ, 25 nM DNA, 95% CI in parentheses
  IC50: 8.9 µM
Hpol κ [9]; IC50, 1 nM hpol κ, 50 nM DNA, 100 μM dTTP, 1 mM MgCl2, 25 °C, mean n = 3
  IC50: 7.2 µM
Hpol κ [9]; initial reaction conditions (higher enzyme and DNA)
  specificity for hpol κ over η: ~ 2 fold
Hpol κ [9]; lower concentrations of enzyme and DNA
  specificity for hpol κ over η: ~ 30 fold
Hpol κ [10]
  effect on turnover number (kcat): sharp decrease
